Assay outcomes from PubChem.
In the library only some 1.5% were active in any assay of this set; here they are far more common.
UBC13 polyUb: inhibitors of human UBC13 polyubiquitin chain formation | P61088 | TR-FRET | inhibition, % at 20 µM | hit rate 0.47% among 330,000 | AID 485273; in the data active = inhibition above about 45%, passing the limit was not always enough
Target sequence (P61088 whole entry, looked up): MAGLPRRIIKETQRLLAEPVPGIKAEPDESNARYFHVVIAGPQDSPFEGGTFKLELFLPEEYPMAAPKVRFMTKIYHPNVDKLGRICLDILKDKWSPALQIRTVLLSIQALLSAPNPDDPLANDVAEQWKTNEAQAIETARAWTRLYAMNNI
Apaf1 inhib: blocks human Apaf-1 apoptosome activity; O14727; inhibition, % at 20 µM; hit rate 0.71% among 330,000; reconstituted apoptosome caspase-3 activity, DEVD-Rh110 fluorescence; active = inhibition of at least 40% at 20 µM;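 also: plate controls were DMSO wells for no effect and DEVD-CHO caspase inhibitor wells for full effect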
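Assay system: Apoptosome proteins | Medium: pH 7.5 Hepes buffer with CHAPS, BSA, DTT | Also added: Cytochrome c and DEVD-Rh110 substrate | Times: 30 min plus 50 min, RT | Detection: Rhodamine 110 fluorescence at Ex 480/Em 540 nm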
PREPL inhibitor: inhibits the human prolyl oligopeptidase-like enzyme; Q4J6C6; recombinant PREPL, fluorescence polarization activity-based probe; inhibition, % at 5.96 µM; hit rate 0.68% among 320,000; AID 2751; in the data active = inhibition above about 43%;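 also: 0% = enzyme with DMSO and 100% = wells lacking enzyme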
UCH37 inh: blocks the human deubiquitinase UCH37; Q9Y5K5; purified proteasome/UCH37, Ub-AMC cleavage fluorescence; inhibition, % (no concentration beside the values); hit rate 0.33% among 330,000; AID 588478;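 active = mean inhibition over replicate wells above about 20%, limit read from the data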;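 also: 0% = compound-free wells with enzyme and 100% = wells lacking proteasome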
Target sequence (Q9Y5K5 whole entry, looked up): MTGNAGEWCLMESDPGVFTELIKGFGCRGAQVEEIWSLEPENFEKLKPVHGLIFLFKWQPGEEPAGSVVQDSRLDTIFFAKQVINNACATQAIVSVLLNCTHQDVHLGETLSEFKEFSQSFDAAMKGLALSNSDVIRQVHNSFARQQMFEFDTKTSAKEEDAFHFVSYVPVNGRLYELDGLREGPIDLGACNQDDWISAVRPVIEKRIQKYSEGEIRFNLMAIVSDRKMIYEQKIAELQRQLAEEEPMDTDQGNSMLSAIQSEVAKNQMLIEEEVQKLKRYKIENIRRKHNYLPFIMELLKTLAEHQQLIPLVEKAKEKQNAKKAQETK
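Reagent: Ub-AMC substrate; assay system: Proteasome-associated human UCH37 deubiquitinase; controls: no-proteasome and no-compound wells; read-out: % inhibition of Ub-AMC cleavage fluorescence; timing: 30 min preincubation with enzyme, 25 min cleavage at room temperature; signal: AMC fluorescence from Ub-AMC cleavage, excitation 355 nm, emission 460 nm; buffer or medium: Tris-HCl pH 7.4 plus ovalbumin, ATP-MgCl2, DTT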
Apaf-1 inh conf: confirmation of Apaf-1 inhibitors; shares compounds with Apaf1 inhib; reconstituted apoptosome, caspase-3 DEVD-Rh110 fluorescence; inhibition, % at 20 µM; hit rate 25% among 1,800;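 active = mean inhibition of at least 40% at 20 µM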;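 also: plate controls were DMSO wells for no effect and DEVD-CHO caspase inhibitor control wells for full effect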
Rh110 interf inh: counter-screen for Apaf-1 inhibitors: fluorescence interference; shares compounds with Apaf1 inhib; Rh110 fluorescence interference, quenched caspase reaction; activation (fluorescence interference), % at 20 µM; 1,800 tested, under 10 active; AID 504615;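 active = signal rise of 40% or more at 20 µM, treated as a fluorescence artifact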
Fluor interf inh: counter-screen for Apaf-1 inhibitors: fluorescence interference, dose response; shares compounds with Apaf1 inhib; fluorescence interference counterscreen, Apaf-1 assay format; IC50, µM; 460 tested, under 10 active; call rule not given here
An asterisk follows results filed as active; i = inactive; · = no result shown.

SMILES	UBC13 polyUb	Apaf1 inhib	PREPL inhibitor	UCH37 inh	Apaf-1 inh conf	Rh110 interf inh	others
c1ccc(-c2sc3ccccc3c2-c2ccc(OCCN3CCCCC3)cc2)cc1	42.6	52.5*	6.1	3.0	5.5	9.1
CN1CCN(c2nc(-c3ccc(C(C)(C)C)cc3)nc3ccccc23)CC1	1.2	43.1*	0.2	2.0	20.2	11.6
O=c1cc(-c2cccc([N+](=O)[O-])c2)[nH][nH]1	-22.1	67.8*	3.4	6.8	17.9	10.6
COC/C=C/C1=CC2=CC(=O)C(C)(OC(=O)c3cnc4ccccc4n3)C(=O)C2=CN1c1ccc(OC)cc1 (stereo not drawn)	-83.5	12.4	15.2	-1.6	·	·
C[C@H](CO)N1C[C@H](C)[C@@H](CN(C)CC2CCCCC2)Oc2c(NC(=O)CCC(F)(F)F)cccc2C1=O	13.4	41.2*	20.6	0.7	18.2	16.6
Cc1cccc(C(=O)ON=C(N)c2cccc([N+](=O)[O-])c2)c1	·	·	·	1.5	·	·
CCN1CCN(C2=C(NS(=O)(=O)c3ccccc3)C(=O)c3ccccc3C2=O)CC1	-116.8	82.5*	7.3	11.6	41.8*	6.7	Fluor interf inh=>100
O=C(NN=Cc1ccc(Sc2ccccn2)o1)c1cccc(Br)c1	·	·	·	-0.6	·	·
CCCCOc1ccc(C=NNC(=O)c2nnn(-c3nonc3N)c2C)cc1	·	·	·	-1.4	·	·
CCOc1ccccc1N1CSC2=C(C#N)C(c3c(OC)ccc4ccccc34)CC(=O)N2C1 (stereo not drawn)	-57.7	40.8*	3.0	·	22.2	3.8
COc1ccc(NC(=O)Nc2ccc(O)c3ccccc23)cc1	0.0	51.7*	23.8	-19.3	16.1	-4.5
COc1ccc(C2C(C(=O)c3ccco3)=C(O)C(=O)N2CCCn2ccnc2)c(OC)c1 (stereo not drawn)	-45.9	57.2*	12.5	9.6	3.8	-16.2
Nc1ccc2nn(-c3ccc(F)cc3)nc2c1	-1.5	87.9*	9.0	i	24.1	-3.5
Clc1ccc(N=c2ssnc2Cl)nc1	-11.5	54.7*	0.8	17.3	66.9*	3.0	Fluor interf inh=>100
Cc1[nH]n(-c2ccccc2)c(=O)c1/C=N/N(C)c1ccccc1	-15.6	79.8*	-14.6	·	14.6	-2.2
COc1cccc(-c2cn3nc4c(nc3n2)CCCC4)c1	-41.1	53.4*	12.0	-17.9	38.8	2.6
CN(C)N=C/C=C1\CCC/C(=C\c2ccc(F)c(F)c2)C1=O	·	·	·	3.0	·	·
COc1ccc(C=NNc2cc(N3CCOCC3)nc(C)n2)c(OC)c1	·	·	·	2.7	·	·
O=C(NN=Cc1ccc(Br)cc1)c1ccccc1-n1cccc1	·	·	·	1.0	·	·
CN(C)N=C/C=C1\CC/C(=C\c2ccc(Br)cc2)C1=O	·	·	·	5.0	·	·
COc1ccccc1C(CNC(=O)c1cccc(S(=O)(=O)Nc2ccc(C)cc2)c1)N(C)C (stereo not drawn)	14.7	46.1*	-10.9	1.6	28.0	7.1
NS(=O)(=O)c1ccc2c(c1)C(=NO)c1cc(S(N)(=O)=O)ccc1-2	-13.4	0.1	-7.9	-10.3	·	·
CS(=O)(=O)c1sc2nc(-c3cccs3)cc(-c3ccccc3)c2c1N	-31.0	39.4	4.0	-15.5	·	·
CCCCNC(=O)CCCCC(=O)NN=Cc1cccc(Cl)c1	·	·	·	5.0	·	·
COc1cc(-c2n[nH]c(=S)n2N=Cc2cccn2C)cc(OC)c1OC	·	·	·	7.3	·	·
SMILES	UBC13 polyUb	Apaf1 inhib	PREPL inhibitor	UCH37 inh	Apaf-1 inh conf	Rh110 interf inh	others
COc1cccc(N=Nc2c(=O)[nH]n3c(C)cc(C)nc23)c1	-128.7	8.0	19.1	8.2	·	·
CCC1S/C(=N/N=Cc2ccco2)NC1=O (stereo not drawn)	·	·	·	15.9	·	·
Oc1cccc(C=NN=Cc2cccc(O)c2O)c1O	·	·	·	4.0	·	·
CCN(CC)C(=O)COc1ccc(C(C)=NNc2ncc(Cl)cc2Cl)cc1	·	·	·	5.3	·	·
C[C@@H]1CN([C@H](C)CO)C(=O)c2cc(NC(=O)Cc3ccccc3)ccc2O[C@H]1CN(C)Cc1ccc(Oc2ccccc2)cc1	15.8	38.0	21.6	6.6	·	·
CCC(COC(=O)c1ccccc1)Oc1cc(NCc2ccccc2)c2ncn(C(C)C)c2c1 (stereo not drawn)	11.1	69.0*	37.5	-0.2	26.2	9.5
CCOC(=O)c1cc(-c2ccc(/C=C3/C(=O)N(c4ccc(C(=O)O)cc4)N=C3C)o2)ccc1Cl	-45.9	50.0*	-1.2	·	29.8	7.4
Cc1cc(C)c2nc(N(CCCN(C)C)C(=O)c3ccc4c(c3)CCCC4)sc2c1	25.7	42.2*	-50.6	1.8	21.1	11.8
O=C(c1ccccc1)c1ccc(CN2C(=O)c3ccccc3C2=O)o1	6.8	-10.9	10.3	2.9	·	·
CCOc1ccc(NC(=O)c2c[nH]n3c(=O)cc(C4CCN(C(=O)OC(C)(C)C)CC4)nc23)cc1	-22.0	40.4*	31.7	15.6	26.0	3.8
CN1CCN(C(=O)C2=C[C@H](c3ccc(C(F)(F)F)cc3)C[C@H](OCCCCO)O2)CC1	1.3	6.6	20.2	2.3	·	·
Cn1c(=O)n(C)c2cc(/C=N/NC(=O)c3cc4cc(Br)ccc4o3)ccc21	13.4	43.0*	13.2	·	10.5	-0.9
CCOc1ccc(Cl)cc1Nc1nc(NCCO)nc(N2CCCC2)n1	37.1	-0.1	-3.4	0.9	·	·
O=C1C(=C(O)c2ccccc2)C(=O)c2ccccc21	-35.2	41.5*	5.5	16.3	13.1	-7.0
C=CCn1c(COc2cccc(C)c2)nnc1SC(C)C(=O)NC1CC1 (stereo not drawn)	26.3	41.2*	-4.5	-0.7	46.9*	6.1	Fluor interf inh=>100
Cc1cccc(CC(=O)NCCn2c(C)cc3ccccc32)c1	-4.4	41.0*	11.8	1.6	15.4	12.4
C[C@H](CO)N1C[C@H](C)[C@@H](CN(C)Cc2ccc(-c3ccccc3)cc2)Oc2c(NC(=O)Cc3ccccc3)cccc2C1=O	-7.2	43.4*	19.2	1.0	26.1	-6.7
CC1CC(=NNC(=O)c2cccc(F)c2)c2ccc(O)cc2C1 (stereo not drawn)	·	·	·	4.0	·	·
CC(=NNC(=O)CNc1cccc(C)c1)c1ccc(Br)s1	·	·	·	2.7	·	·
CN1/C(=C\C(=O)COC(=O)c2ccc([N+](=O)[O-])o2)C(C)(C)c2ccccc21	-7.3	56.2*	-9.4	-0.7	6.3	-0.3
O=C1c2cc(Cl)ccc2OC2(CCNCC2)C12CC(c1ccccc1)=NO2 (stereo not drawn)	42.1	24.6	-12.8	2.2	·	·
C#C[C@]1(O)CCC2C3CCC4=CC(=O)CC[C@@H]4C3CC[C@@]21C (stereo partly drawn)	-4.6	-3.8	12.4	5.5	·	·
CC1CCN(CCCNC(=O)c2cc3c(s2)-c2ccccc2OC3)CC1	34.9	9.7	36.9	i	·	·
COc1ccc(-n2c3nc4ccccc4nc3c3c(=N)oc(C)nc32)cc1	-8.9	96.5*	5.1	5.5	66.8*	6.3	Fluor interf inh=>100
CCOC(=O)c1ccc(N2CSC3=C(C#N)C(c4cccs4)CC(=O)N3C2)cc1 (stereo not drawn)	0.4	54.7*	-2.1	4.1	17.7	2.2
CC(=NOC(=O)c1ccc(C)cc1)c1cccs1	·	·	·	3.2	·	·
